Experiment [1] has as its target E129Q mutant 5-HT3 receptor (mouse 5-HT3A subunit) (Mus musculus, UniProt P23979, E129Q). Put plainly: Agonist-induced currents, voltage clamp electrophysiology in Xenopus oocytes. Type of experiment: cell-based. To be noted: NR = no response.
In experiment [2] the target is T1, E129N mutant 5-HT3 receptor (mouse 5-HT3A subunit) (Mus musculus, UniProt P23979, E129N).
T1 sequence (P23979 24-483 isoform P23979-2 E129N limits assumed): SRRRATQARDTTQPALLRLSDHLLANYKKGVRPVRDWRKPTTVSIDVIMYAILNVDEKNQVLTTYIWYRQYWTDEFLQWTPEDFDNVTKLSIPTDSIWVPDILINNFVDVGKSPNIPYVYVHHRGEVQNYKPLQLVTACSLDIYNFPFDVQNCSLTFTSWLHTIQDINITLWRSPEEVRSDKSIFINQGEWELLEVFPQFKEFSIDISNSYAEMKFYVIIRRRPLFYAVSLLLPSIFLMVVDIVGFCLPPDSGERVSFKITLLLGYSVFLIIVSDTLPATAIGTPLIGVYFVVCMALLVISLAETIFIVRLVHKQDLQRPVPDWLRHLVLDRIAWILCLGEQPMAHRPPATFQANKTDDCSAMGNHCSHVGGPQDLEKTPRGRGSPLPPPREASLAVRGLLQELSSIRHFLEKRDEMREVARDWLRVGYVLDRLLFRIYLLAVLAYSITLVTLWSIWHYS
The experiment is described as above. Type of experiment: cell-based. The note with it: E129N.

For experiment [3], the target named is T2, N128-Akp mutant 5-HT3 receptor (mouse 5-HT3A subunit) (Mus musculus, UniProt Q6J1J7).
T2 sequence (Q6J1J7 24-483): T1 sequence (P23979 24-483 isoform P23979-2 E129N limits assumed) with N106E, F436L
Briefly: Agonist-induced currents, voltage clamp electrophysiology in Xenopus oocytes. Type of experiment: cell-based. Summed up: (§1)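 Mouse 5-HT3A receptor carrying Nha or Akp, introduced by nonsense suppression. Stage V-VI Xenopus oocytes were co-injected with 5 ng cRNA and 25 ng photodeprotected aminoacyl-tRNA. Controls received tRNA without an amino acid. At 24-72 h, agonist currents were recorded by two-electrode voltage clamp at -60 mV, 22-25 °C, in Ca-free ND96 (pH 7.5).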

Experiment [4] addresses T3, N128R mutant 5-HT3 receptor (mouse 5-HT3A subunit) (Mus musculus, UniProt P23979, N128R).
T3 sequence (P23979 24-483 isoform P23979-2 N128R limits assumed): T1 sequence (P23979 24-483 isoform P23979-2 E129N limits assumed) with N105R, N106E
Briefly: Agonist-induced currents, voltage clamp electrophysiology in Xenopus oocytes. To be noted: SR = small (<100 nA) responses. The format is cell-based.

Experiment [5] concerns the target E129A mutant 5-HT3 receptor (mouse 5-HT3A subunit) (Mus musculus, UniProt P23979, E129A). Described as above. The format is cell-based. To be noted: NR = no response.
In experiment [6] the test system is Asn128 mutant 5-HT3 receptors (all except Ala and Val). Put plainly: Relative efficacy of mCPBG, voltage clamp electrophysiology in Xenopus oocytes. The format is cell-based, mouse. To be noted: Asn128 mutations.
The target of experiment [7] is E129K mutant 5-HT3 receptor (mouse 5-HT3A subunit) (Mus musculus, UniProt P23979, E129K). Briefly: Agonist-induced currents, voltage clamp electrophysiology in Xenopus oocytes. To be noted: NR = no response. Type of experiment: cell-based.
Experiment [8] has as its target E129G mutant 5-HT3 receptor (mouse 5-HT3A subunit) (Mus musculus, UniProt P23979, E129G). The description is as above. The format is cell-based. The note with it: NR = no response.
Experiment [9] addresses N128-Nha mutant 5-HT3 receptor (mouse 5-HT3A subunit). Put plainly: Agonist-induced currents, voltage clamp electrophysiology in Xenopus oocytes. Type of experiment: cell-based. The note with it: SR = small (<100 nA) responses. Summed up: as §1

Where a chain is given by its changes, count along the chain named. Marks after values point to notes of the source that are not given here.

Chain of E129Q mutant 5-HT3 receptor (mouse 5-HT3A subunit) (P23979 24-483 isoform P23979-2 E129Q limits assumed): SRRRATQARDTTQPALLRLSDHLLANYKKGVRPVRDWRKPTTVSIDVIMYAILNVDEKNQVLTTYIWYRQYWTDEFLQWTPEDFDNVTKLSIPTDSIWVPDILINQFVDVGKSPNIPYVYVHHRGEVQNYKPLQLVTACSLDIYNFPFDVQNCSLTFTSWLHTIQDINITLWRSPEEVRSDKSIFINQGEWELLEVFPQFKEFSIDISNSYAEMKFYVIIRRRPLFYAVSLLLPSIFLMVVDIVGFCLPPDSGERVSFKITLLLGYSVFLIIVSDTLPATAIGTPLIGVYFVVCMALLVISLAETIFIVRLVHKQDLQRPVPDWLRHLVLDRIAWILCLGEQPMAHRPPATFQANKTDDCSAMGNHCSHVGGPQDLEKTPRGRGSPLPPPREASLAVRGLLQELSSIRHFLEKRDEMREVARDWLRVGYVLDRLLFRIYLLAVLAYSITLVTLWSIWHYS
Chain of E129A mutant 5-HT3 receptor (mouse 5-HT3A subunit) (P23979 24-489 E129A): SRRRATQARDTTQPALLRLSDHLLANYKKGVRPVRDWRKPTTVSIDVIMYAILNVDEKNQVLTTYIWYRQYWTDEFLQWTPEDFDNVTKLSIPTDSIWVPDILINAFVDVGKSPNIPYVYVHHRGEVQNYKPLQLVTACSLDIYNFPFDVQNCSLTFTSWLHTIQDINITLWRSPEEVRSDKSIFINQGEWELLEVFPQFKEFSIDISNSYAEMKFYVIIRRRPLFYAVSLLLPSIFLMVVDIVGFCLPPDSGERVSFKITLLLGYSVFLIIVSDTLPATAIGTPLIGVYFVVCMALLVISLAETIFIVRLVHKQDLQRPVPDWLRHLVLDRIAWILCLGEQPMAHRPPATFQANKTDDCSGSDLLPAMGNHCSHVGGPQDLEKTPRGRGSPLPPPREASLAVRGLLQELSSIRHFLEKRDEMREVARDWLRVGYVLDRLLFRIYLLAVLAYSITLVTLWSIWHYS
Chain of E129K mutant 5-HT3 receptor (mouse 5-HT3A subunit) (P23979 24-483 isoform P23979-2 E129K limits assumed): as the sequence (P23979 24-483 isoform P23979-2 E129Q limits assumed) above, with Q106K counted along it
Chain of E129G mutant 5-HT3 receptor (mouse 5-HT3A subunit) (P23979 24-483 isoform P23979-2 E129G limits assumed): as the sequence (P23979 24-483 isoform P23979-2 E129Q limits assumed) above, with Q106G counted along it

A word on the EC50: it is the concentration that produces a half-maximal response. One may read the pEC50 as the EC50 on a negative log10 scale, so that one unit is a factor of ten. A lower pEC50 goes with a large EC50. For `NCCc1c[nH]c2ccc(O)cc12` [5-HT, 5-hydroxytryptamine], in [1], the “nH (Hill coefficient)” value is recorded as 1.55 ± 0.07 ^b. Also, in experiment [2], the “size of agonist response (current)” value is reported as over 5 µA. For the same compound, in [3], the EC50 stood at 4.6 µM, the “nH (Hill coefficient)” value was 1.49 ± 0.06 ^b and the pEC50 is 5.33 ± 0.01 ^b.

For the compound `N=C(N)NC(=N)Nc1cccc(Cl)c1` [mCPBG, m-chlorophenylbiguanide], the concentration giving a half-maximal response (EC50) is 7.3 µM in experiment [4]; over 100 µM in experiment [5]; 0.62 µM in experiment [2]; over 100 µM in experiment [7]; over 100 µM in experiment [8]; 2.8 µM in experiment [9]. Further, the “nH (Hill coefficient)” value is recorded as 1.93 ± 0.16 in experiment [4], 1.25 ± 0.19 in experiment [2] and 2.18 ± 0.23 in experiment [9]. The values for the pEC50 in experiment [4], in experiment [2] (SR = small (<100 nA) responses) and in [9] were 5.14 ± 0.02 ^b, 6.21 ± 0.05 and 5.55 ± 0.02 ^b, respectively. Further, in experiment [2], the “size of agonist response (current)” value is reported as over 5 µA. Moreover, the “increase of mCPBG Rmax compared to that of WT” value in experiment [6] was 2−19 fold.
